Data as given in ChEMBL document CHEMBL3232816, “Substituted E-3-(3-indolylmethylene)1,3-dihydroindol-2-ones with antiproliferative activity. Study of the effects on HL-60 leukemia cells” (2014).

Legend:
Format in all cases: functional
[1] = Cytotoxicity against human prostate cancer cells after 48 hrs; details: Cancer cell lines; for CC50: read-out: LC50 (the source's name)
Method in brief: (§1)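 NCI 60-line panel. Compounds were dissolved in DMSO and tested at five 10-fold dilutions, the highest 10^-4 M (10^-3 M where footnoted), over 48 h of incubation. The readouts were GI50, TGI and LC50 in μM, with the panel mean also given. Only compounds passing a 10^-5 M single-dose prescreen were tested; some were repeated and averaged over two experiments.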

[2] = Cytotoxicity against human CNS cancer cells after 48 hrs; details: Cancer cell lines; for CC50: read-out: LC50 (the source's name); method in brief: as §1
[3] = Cytotoxicity against human ovarian cancer cells after 48 hrs; details: Cancer cell lines; method in brief: as §1
[4] = Cytotoxicity against human leukemia cells after 48 hrs; details: for GI50 / TGI: Leukemia cell; method in brief: as §1
[5] = Cytotoxicity against human colon cancer cells after 48 hrs; details: Cancer cell lines; for CC50: read-out: LC50 (the source's name); method in brief: as §1
[6] = Cytotoxicity against human NSCLC cells after 48 hrs; method in brief: as §1
[7] = Cytotoxicity against human breast cancer cells after 48 hrs; details: Cancer cell lines; for CC50: read-out: LC50 (the source's name); method in brief: as §1
[8] = Cytotoxicity against human melanoma cells after 48 hrs; details: Melanoma cell; method in brief: as §1
[9] = Cytotoxicity against human renal cancer cells after 48 hrs; details: Cancer cell lines; method in brief: as §1

Row | SMILES | GI50 [1] [µM] | TGI [1] [µM] | GI50 [2] [µM] | TGI [2] [µM] | GI50 [3] [µM] | TGI [3] [µM] | GI50 [4] [µM] | TGI [4] [µM] | GI50 [5] [µM] | TGI [5] [µM] | GI50 [6] [µM] | TGI [6] [µM] | GI50 [7] [µM] | TGI [7] [µM] | GI50 [8] [µM] | TGI [8] [µM] | GI50 [9] [µM] | TGI [9] [µM] | CC50 [2] [µM] | LC50 [3] [µM] | further results
1 | COc1cc2c(/C=C3/C(=O)Nc4ccc(O)cc43)c(Cl)n(Cc3cc(OC)c(OC)c(OC)c3)c2cc1C | 2.29 | 50.1 | 2.04 | 34.7 | 2.34 | 43.6 | 1.41 | 18.6 | 2.29 | 49 | 2.4 | 32.4 | 1.41 | 34.7 | 1.45 | 11.5 | 2.75 | 33.1 |  |  | 
2 | O=C1/C(=C/c2c(Cl)[nH]c3ccccc23)c2ccccc2N1Cc1ccccc1 | 6.17 |  | 4.9 | 69.2 | 9.12 | 79.4 | 2.95 | 21.4 | 4.17 | 79.4 | 6.61 | 85.1 | 4.17 | 56.2 | 5.13 | 61.7 | 5.25 | 77.6 |  |  | 
3 | O=C1Nc2ccc(Cl)cc2/C1=C\c1c(Cl)n(CCCc2ccccc2)c2ccccc12 | 2 | 6.46 | 2.82 | 10.2 | 2.45 | 23.4 | 2.88 | 81.3 | 1.95 | 5.62 | 2.24 | 8.91 | 2.19 | 9.12 | 2.04 | 5.75 | 1.86 | 9.77 | 50.1 | 60.3 | CC50 [1]: 34.7 µM; CC50 [5]: 19.1 µM; LC50 [6]: 28.8 µM; CC50 [7]: 42.7 µM; LC50 [8]: 35.5 µM; LC50 [9]: 17.8 µM
4 | O=C1Nc2ccc(O)cc2/C1=C\c1c(Cl)n(CCc2ccccc2)c2ccccc12 | 6.76 | 47.9 | 10.5 | 52.5 | 9.12 | 64.6 | 3.39 | 77.6 | 9.77 | 33.9 | 7.08 | 50.1 | 3.98 | 25.1 | 7.08 | 28.2 | 9.33 | 55 | 95.5 | 95.5 | CC50 [5]: 72.4 µM; LC50 [8]: 74.1 µM; LC50 [9]: 95.5 µM
5 | COc1cc2c(c(OC)c1OC)/C(=C\c1c(Cl)[nH]c3ccccc13)C(=O)N2 | 1.17 | 5.5 | 1.58 | 6.31 | 1.51 | 9.77 | 0.55 | 7.08 | 1.29 | 4.27 | 1.86 | 9.12 | 1.62 | 8.13 | 1.86 | 6.61 | 1.35 | 5.37 | 35.5 | 77.6 | LC50 (concentration giving 50% net cell kill) [4]: 42.7 µM; CC50 [5]: 18.2 µM; LC50 [6]: 67.6 µM; CC50 [7]: 66.1 µM; LC50 [8]: 30.9 µM; LC50 [9]: 36.3 µM
6 | COc1cc2c(/C=C3/C(=O)Nc4cccc(Cl)c43)c(Cl)n(Cc3cc(OC)c(OC)c(OC)c3)c2cc1C | 1.91 | 5.13 | 3.02 | 12.6 | 3.98 | 22.9 | 2.45 | 14.1 | 2.88 | 10 | 3.24 | 12 | 2.95 | 15.1 | 2.88 | 8.91 | 3.24 | 11.8 | 40.7 | 66.1 | CC50 [1]: 17.4 µM; LC50 (concentration giving 50% net cell kill) [4]: 51.3 µM; CC50 [5]: 51.3 µM; LC50 [6]: 47.9 µM; CC50 [7]: 61.7 µM; LC50 [8]: 51.3 µM; LC50 [9]: 45.7 µM
7 | COc1c(/C=C2/C(=O)Nc3ccccc32)c2ccccc2n1-c1ccccc1 | 1.12 | 3.47 | 2.19 | 8.51 | 1.38 | 4.07 | 0.52 | 2.63 | 1.05 | 3.24 | 2.14 | 8.32 | 1.23 | 4.47 | 1.48 | 3.98 | 1.12 | 4.07 | 30.9 | 15.8 | CC50 [1]: 19.1 µM; LC50 (concentration giving 50% net cell kill) [4]: 50.1 µM; CC50 [5]: 7.94 µM; LC50 [6]: 27.5 µM; CC50 [7]: 27.5 µM; LC50 [8]: 10.5 µM; LC50 [9]: 13.2 µM
8 | COc1ccc2c(c1)/C(=C\c1c(OC)n(-c3ccccc3)c3ccccc13)C(=O)N2 | 2.63 | 13.2 | 0.98 | 9.55 | 2 | 17.4 | 0.76 | 4.47 | 1.74 | 11 | 2.51 | 17.4 | 0.63 | 7.24 | 2.4 | 17 | 2.29 | 17.4 | 38.9 | 66.1 | CC50 [1]: 52.5 µM; LC50 (concentration giving 50% net cell kill) [4]: 58.9 µM; CC50 [5]: 42.7 µM; LC50 [6]: 63.1 µM; CC50 [7]: 47.9 µM; LC50 [8]: 50.1 µM; LC50 [9]: 63.1 µM
9 | COc1cc2c(/C=C3/C(=O)Nc4ccc(Cl)cc43)c(Cl)n(Cc3cc(OC)c(OC)c(OC)c3)c2cc1C | 1.78 | 3.89 | 2.34 | 6.03 | 3.72 | 13.8 | 1.86 | 4.79 | 2.19 | 5.62 | 2.29 | 5.89 | 2.09 | 5.5 | 2.29 | 5.75 | 2.95 | 7.24 | 23.4 | 39.8 | CC50 [1]: 8.91 µM; LC50 (concentration giving 50% net cell kill) [4]: 15.8 µM; CC50 [5]: 29.5 µM; LC50 [6]: 16.2 µM; CC50 [7]: 22.4 µM; LC50 [8]: 17.8 µM; LC50 [9]: 18.6 µM
10 | COc1cc2c(cc1C)NC(=O)/C2=C/c1c(Cl)n(Cc2cc(OC)c(OC)c(OC)c2)c2cc(C)c(OC)cc12 | 5.5 | 87.1 | 49 |  | 30.9 |  | 3.24 | 42.7 | 16.6 |  | 11 | 66.1 | 10 |  | 25.1 |  | 38.9 |  |  |  | 
11 | COc1c(/C=C2/C(=O)Nc3ccc(Cl)cc32)c2ccccc2n1-c1ccccc1 | 9.33 | 24 | 5.25 | 19.1 | 8.51 | 24 | 2.34 | 8.91 | 6.31 | 25.7 | 9.55 | 24.6 | 4.27 | 13.8 | 5.62 | 18.2 | 8.51 | 21.9 | 52.5 | 66.1 | CC50 [1]: 60.3 µM; LC50 (concentration giving 50% net cell kill) [4]: 58.9 µM; CC50 [5]: 60.3 µM; LC50 [6]: 57.5 µM; CC50 [7]: 52.5 µM; LC50 [8]: 51.3 µM; LC50 [9]: 51.3 µM
